Experiments:
OVCAR-3 [1] = test: Cellular uptake in human OVCAR-3 cells expressing androgen receptor after 24 hrs; format: ADME, cell-based; conditions: ovcar-3, 24 h
Outline: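 NIH:OVCAR-3 cells in complete RPMI-1640 exposed to the radioligand for 24 h (concentration series) or at 1.75 μCi/mL for set times; medium then replaced and cells cultured further 24–48 h; whole-cell and DNA uptake in cpm/cell.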

[2] = biological target: T1, Sex hormone-binding globulin (Homo sapiens, UniProt P04278); test: Binding affinity to human sex hormone binding globulin after 30 mins by size-exclusion HPLC analysis; format: ADME
T1 sequence (P04278 whole entry): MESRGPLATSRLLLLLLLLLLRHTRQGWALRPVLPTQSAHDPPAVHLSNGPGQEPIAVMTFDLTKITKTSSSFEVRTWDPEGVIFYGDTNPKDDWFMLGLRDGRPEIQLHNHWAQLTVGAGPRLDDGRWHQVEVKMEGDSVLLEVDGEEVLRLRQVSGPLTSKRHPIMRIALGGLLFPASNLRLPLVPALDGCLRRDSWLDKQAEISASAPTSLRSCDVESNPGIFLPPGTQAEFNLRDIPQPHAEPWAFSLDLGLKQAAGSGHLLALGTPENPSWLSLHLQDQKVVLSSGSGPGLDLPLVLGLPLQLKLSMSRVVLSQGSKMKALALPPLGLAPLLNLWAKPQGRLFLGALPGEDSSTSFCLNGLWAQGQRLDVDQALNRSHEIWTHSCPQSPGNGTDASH
Outline: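 Purified human SHBG diluted in PBS pH 7.1 to a range of concentrations; radioligand in CH3CN (10 μL, ~5.4 μCi average) added, vortexed, 30 min at ambient temperature. Aliquots analysed by size-exclusion HPLC for SHBG-bound peak.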

OVCAR-3 [3] = test: Antitumor activity against human OVCAR-3 cells xenografted in athymic NCr mouse assessed as tumor burden in peritoneum at 0.25 mCi, ip administered 31 days after tumor implantation as single bolus dose measured 55 days after implantation by gamma counting in presence of SHBG (Rvb= 4.1 +/- 0.6 g); format: functional
[4] = Chemical stability in phosphate buffer saline by HPLC analysis; format: physicochemical
[5] = biological target: T2, Sex hormone-binding globulin (Oryctolagus cuniculus, UniProt P15196); test: Binding affinity to rabbit sex hormone binding globulin at 20 uCi after 60 mins by size-exclusion HPLC analysis; format: ADME; conditions: 1 h
T2 sequence (P15196 whole entry): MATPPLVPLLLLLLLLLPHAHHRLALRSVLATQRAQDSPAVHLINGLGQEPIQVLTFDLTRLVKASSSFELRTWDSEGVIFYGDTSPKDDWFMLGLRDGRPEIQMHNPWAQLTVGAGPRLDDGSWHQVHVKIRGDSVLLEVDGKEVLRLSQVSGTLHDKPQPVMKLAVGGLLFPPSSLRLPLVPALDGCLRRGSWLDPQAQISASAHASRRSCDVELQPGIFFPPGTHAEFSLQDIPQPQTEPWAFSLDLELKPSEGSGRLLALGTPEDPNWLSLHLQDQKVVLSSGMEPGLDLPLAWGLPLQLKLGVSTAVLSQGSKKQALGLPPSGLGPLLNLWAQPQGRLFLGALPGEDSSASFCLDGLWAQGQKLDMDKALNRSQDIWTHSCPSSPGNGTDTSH
Outline: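 Radioligand incubated 60 min with purified human SHBG or with human, rabbit or mouse serum. Size-exclusion HPLC (TSK3000): 0.1 M potassium phosphate/0.1 M Na2SO4 1:1 pH 6.8 for 20 min, then 0–40% CH3CN over 20 min, held 30 min, 0.7 mL/min.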

Blood = test: Biodistribution in blood of athymic NCr mouse xenografted with human OVCAR-3 cells assessed per gram of tissue at an average 39.5 uCi/dose, ip administered 9 days after tumor implantation as six fractionated doses every 4 days measured after 2 weeks of last dose by gamma counting; format: ADME, organism-based; conditions: in vivo, 336 h
Outline: (§1)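 OVCAR-3-bearing and healthy athymic mice given fractionated ip doses on the six-dose every-4-days schedule; tissues, tumor and lavaged cells γ-counted at necropsy, %ID/g; DNA-bound 125I in cells measured as cpm/cell.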

[6] = Biodistribution in peritoneum of athymic NCr mouse xenografted with human OVCAR-3 cells at 1.12 uCi, ip after 1.5 hrs by gamma counting; format: ADME, organism-based; conditions: in vivo
[7] = Ratio of drug level in tumor to uterus in athymic NCr mouse xenografted with human OVCAR-3 cells at 180 uCi, ip administered 9 days after tumor implantation as six fractionated doses every 4 days measured after 1.5 hrs by gamma counting; format: ADME, organism-based; conditions: in vivo
OVCAR-3 [8] = test: Cellular uptake in human OVCAR-3 cells xenografted in athymic NCr mouse assessed as [125I]UdR retention per cell at an average 39.5 uCi/dose, ip administered 9 days after tumor implantation as six fractionated doses every 4 days measured after 2 weeks of last dose by gamma counting; format: ADME, organism-based; conditions: in vivo, 336 h; outline: as §1
[9] = Ratio of drug level in tumor to kidney in athymic NCr mouse xenografted with human OVCAR-3 cells at 180 uCi, ip administered 9 days after tumor implantation as six fractionated doses every 4 days measured after 1.5 hrs by gamma counting; format: ADME, organism-based; conditions: in vivo
[10] = Ratio of drug level in tumor to blood in athymic NCr mouse xenografted with human OVCAR-3 cells at 180 uCi, ip administered 9 days after tumor implantation as six fractionated doses every 4 days measured after 48 hrs by gamma counting; format: ADME, organism-based; conditions: tumour
OVCAR-3 [11] = test: Antitumor activity against human OVCAR-3 cells xenografted in athymic NCr mouse assessed as reduction of tumor size in peritoneum at 180 uCi, ip administered 9 days after tumor implantation as six fractionated doses every 4 days measured after 2 weeks of last dose by gamma counting; format: functional; design: scale not given: the % may be the effect or the level left
Outline: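 OVCAR-3 ip xenografts in athymic mice; six fractionated ip doses every 4 days, total 180 μCi/mouse, with PBS or vehicle ip controls. Nonadherent tumor cells recovered by peritoneal lavage at necropsy, counted and pellet-weighed.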

[12] = biological target: T2, Sex hormone-binding globulin; test: Binding affinity to rabbit sex hormone binding globulin at 10 to 20 uCi/mL after 60 mins by reversed phase HPLC analysis; format: ADME; conditions: 1 h
[13] = Chemical stability in RPMI-1640 serum-free medium assessed as half life at 12.2 uCi by HPLC analysis; format: physicochemical
[14] = Stability in human OVCAR-3 cells expressing androgen receptor assessed as assessed as compound degradation at 0.01 to 5 uCi/mL up to 24 hrs by silica gel instant thin layer chromatography; format: ADME, cell-based; conditions: read-out: Activity
[15] = Ratio of drug level in tumor to spleen in athymic NCr mouse xenografted with human OVCAR-3 cells at 180 uCi, ip administered 9 days after tumor implantation as six fractionated doses every 4 days measured after 72 hrs by gamma counting; format: ADME, organism-based; conditions: in vivo
[16] = biological target: T2, Sex hormone-binding globulin; test: Binding affinity to rabbit sex hormone binding globulin assessed as intact compound remaining at 10 to 20 uCi/mL after 60 mins by size-exclusion HPLC analysis; format: ADME; conditions: read-out: Stability
Outline: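 Radioligand incubated 60 min in rabbit serum; size-exclusion HPLC as for SHBG binding (phosphate/Na2SO4 pH 6.8, then CH3CN gradient) for SHBG-bound peak, with extracts run on C18 for intact compound.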

[17] = biological target: T1, Sex hormone-binding globulin; test: Binding affinity to human sex hormone binding globulin at 10 to 20 uCi/mL after 60 mins by instant thin layer chromatography; format: ADME; conditions: 1 h

Compound | Drug uptake (OVCAR-3 [1]) | Kd [2] [nM] | Bmax ([2]; human, 0.5 h) [nM] | Activity (OVCAR-3 [3]) [g] | Stability [4] | Activity [5] | Drug uptake (Blood) [%ID] | Drug uptake [6] [%] | Ratio [7] | Drug uptake (OVCAR-3 [8]) [cpm] | Ratio [9] | Ratio [10] | Activity (OVCAR-3 [11]) [%] | Activity [12] | t1/2 [13] [h] | metabolised at 24 h [14] [%] | Ratio [15] | remaining at 1 h [16] [%] | Activity [17]
C[C@]12CCC(=O)C[C@@H]1CC[C@@H]1[C@@H]2CC[C@]2(C)[C@@H](OC(=O)CCC(=O)O[C@H]3C[C@H](n4cc([125I])c(=O)[nH]c4=O)O[C@@H]3COP(=O)(O)O)CC[C@@H]12 | Dose-dependent effect | 17.2 | 4.5 | 3.1 | Stable | Active | 0.003 |  |  |  |  |  |  |  |  |  |  |  | 
C[C@]12CCC(=O)C[C@@H]1CC[C@@H]1[C@@H]2CC[C@]2(C)[C@@H](OC(=O)CCC(=O)O[C@H]3C[C@H](n4cc([125I])c(=O)[nH]c4=O)O[C@@H]3CO)CC[C@@H]12 |  |  |  |  |  |  |  | 29 | 1.4 | 0.0124 | 0.9 | 36.5 | 70 | Active | 54.2 | 1.1 | 11.9 | > 84 | Active
